{
  "source": "ChEMBL document CHEMBL1140918",
  "about": "“Candidate selection and preclinical evaluation of N-tert-butyl isoquine (GSK369796), an affordable and effective 4-aminoquinoline antimalarial for the 21st century” (J Med Chem, 2009)",
  "key": {"Plasmodium falciparum [1]": {"system": "Plasmodium falciparum", "test": "Antimalarial activity against chloroquine-sensitive Plasmodium falciparum 3D7 in human erythrocytes after 48 hrs by [3H]hypoxanthine uptake", "type": "functional, organism-based", "procedure,_shortened": "(§1)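 P. falciparum grown in human erythrocytes in RPMI 1640 with 25 mM HEPES, 32 mM NaHCO3 and 10% human serum, gassed 3% O2/4% CO2/93% N2. Assay at 2% parasitemia, 0.5% hematocrit, drug stocks in DMSO diluted in medium, in triplicate. After 24 h at 37 °C, [3H]-hypoxanthine added and incubation continued 24 h. Scintillation counting; IC50 by probit interpolation of log dose-response, three independent experiments.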"}, "Plasmodium falciparum [2]": {"system": "Plasmodium falciparum", "test": "Antimalarial activity against chloroquine-sensitive Plasmodium falciparum HB3 in human erythrocytes after 48 hrs by [3H]hypoxanthine uptake", "type": "functional, organism-based", "procedure,_shortened": "as §1"}, "Plasmodium falciparum [3]": {"system": "Plasmodium falciparum", "test": "Antimalarial activity against chloroquine-resistant Plasmodium falciparum K1 in human erythrocytes after 48 hrs by [3H]hypoxanthine uptake", "type": "functional, organism-based", "procedure,_shortened": "as §1"}, "Plasmodium berghei": {"system": "Plasmodium berghei", "test": "Antimalarial activity as reduced parasitaemia against Plasmodium berghei ANKA infected CD1 mice (Mus musculus) after 4 days", "type": "functional", "settings": "96 h", "procedure,_shortened": "(§2)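 Standard Peters 4-day test in female age-matched CD1 mice, randomised into groups of 5. Mice were infected iv on day 0 with 6.4 × 10^6 or 10.0 × 10^6 parasites (P. berghei or P. yoelii) from infected donors. Peripheral-blood parasitaemia was read by flow cytometry at day 4 and compared with vehicle-treated groups. Doses ranged up to 40 mg/kg.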"}, "Plasmodium yoelii [4]": {"system": "Plasmodium yoelii", "test": "Antimalarial activity as reduced parasitaemia against Plasmodium yoelii 17X infected CD1 mice (Mus musculus) after 4 days", "type": "functional", "settings": "96 h"}, "Plasmodium yoelii [5]": {"system": "Plasmodium yoelii", "test": "Antimalarial activity as ED100 in peripheral blood against Plasmodium yoelii 17X infected CD1 mice (Mus musculus) after 4 days", "type": "functional"}, "Heme [6]": {"system": "Heme", "test": "Binding affinity to heme in DMSO assessed as equilibrium constant by UV-visible spectrophotometry", "parameters": "scale not given here", "procedure,_shortened": "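Haem titrations were run in buffered 40% DMSO so that haem stays monomeric and aggregation and μ-oxo dimer formation are minimised. Binding data were fitted mathematically to two alternative binding-process models to pick the best fit.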"}, "Plasmodium yoelii [7]": {"system": "Plasmodium yoelii", "test": "Antimalarial activity as reduced parasitaemia at day 4 against Plasmodium yoelii 17X infected CD1 mice (Mus musculus) at 40 mg/kg", "type": "functional, organism-based", "parameters": "dose 40 mg/kg", "procedure,_shortened": "as §2"}, "Heme [8]": {"system": "Heme", "test": "Binding affinity to heme in 12 mM SDS surfactant assessed as equilibrium constant by UV-visible spectrophotometry"}},
  "note": "Active and inactive are the calls of the source. No cut-off for these calls is given here.",
  "data": [
    {"smiles": "CCN(CC)Cc1cc(Nc2ccnc3cc(Cl)ccc23)ccc1O.Cl", "values": [
      {"measurement": "IC50", "setting": "Plasmodium falciparum [1]", "result": 11.2, "unit": "nM"},
      {"measurement": "IC50", "setting": "Plasmodium falciparum [2]", "result": 9.6, "unit": "nM"},
      {"measurement": "IC50", "setting": "Plasmodium falciparum [3]", "result": 15.5, "unit": "nM"},
      {"measurement": "ED50", "setting": "Plasmodium berghei", "result": 2.1, "unit": "mg/kg"},
      {"measurement": "ED90", "setting": "Plasmodium berghei", "result": 3.2, "unit": "mg/kg"},
      {"measurement": "ED50", "setting": "Plasmodium yoelii [4]", "result": 2.6, "unit": "mg/kg"},
      {"measurement": "ED90", "setting": "Plasmodium yoelii [4]", "result": 3.7, "unit": "mg/kg"},
      {"measurement": "Activity", "setting": "Plasmodium yoelii [5]", "result": ">40", "unit": "mg/kg"},
      {"measurement": "Activity", "setting": "Heme [6]", "result": 4.4}
    ]},
    {"smiles": "C=C[C@H]1CN2CC[C@H]1C[C@H]2[C@H](O)c1ccnc2ccc(OC)cc12", "values": [
      {"measurement": "Activity", "setting": "Heme [6]", "result": 4.4}
    ]},
    {"smiles": "CC(C)(C)NCc1cc(Nc2ccnc3cc(Cl)ccc23)ccc1F", "values": [
      {"measurement": "Activity", "setting": "Plasmodium yoelii [7]", "result": "inactive"}
    ]},
    {"smiles": "OC(c1cc(C(F)(F)F)nc2c(C(F)(F)F)cccc12)C1CCCCN1", "note": "(stereo not drawn)", "values": [
      {"measurement": "Activity", "setting": "Heme [6]", "result": 3.84}
    ]},
    {"smiles": "c1ccncc1", "values": [
      {"measurement": "Activity", "setting": "Heme [8]", "result": 2.24}
    ]}
  ]
}
